Hits are enriched below; roughly 10% of the tested compounds scored in any of these assays.
PMI act satM6P = PMI (human) activation, high substrate; P34949; coupled PMI enzyme assay, resazurin fluorescence, 20 min; active compounds read high; 1 = untreated enzyme, 0 = substrate-free blank; activation factor at 20 µM; actives 0.34% (n = 190,000); AID 1216;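 active = activation factor of 2 or more at 20 µM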
Target sequence (P34949 whole entry, looked up): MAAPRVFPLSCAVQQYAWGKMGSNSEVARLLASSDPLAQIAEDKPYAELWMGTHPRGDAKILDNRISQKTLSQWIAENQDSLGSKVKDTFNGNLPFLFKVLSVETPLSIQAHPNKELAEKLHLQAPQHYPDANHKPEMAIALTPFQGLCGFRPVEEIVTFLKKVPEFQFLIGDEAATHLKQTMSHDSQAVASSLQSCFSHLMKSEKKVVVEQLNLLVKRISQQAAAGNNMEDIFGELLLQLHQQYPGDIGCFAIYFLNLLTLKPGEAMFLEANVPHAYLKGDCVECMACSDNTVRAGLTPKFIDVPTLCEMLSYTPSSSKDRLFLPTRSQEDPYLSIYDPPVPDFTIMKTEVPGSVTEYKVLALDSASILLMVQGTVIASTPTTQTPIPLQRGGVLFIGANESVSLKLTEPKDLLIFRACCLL
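Material: human phosphomannose isomerase with PGI, G6PDH, diaphorase coupling enzymes. Quantity: 15 ng/mL PMI. Medium: HEPES pH 7.4 buffer with MgCl2 and Tween-20. Reagent: Near-saturating mannose-6-phosphate, 1.0 mM. Compound: 20 µM single dose. Times: enzyme reaction with compound 20 min at room temperature. Detection: resorufin fluorescence at Ex 544/Em 590 nm.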
WT yeast gro inh = growth inhibition of WT yeast, mitochondrial fusion screen. mitochondrial fusion phenotypic screen, WT strain. inhibition, % at 10 µM. actives 2.1% (n = 190,000); in the data active = inhibition above about 58%; tested in S. cerevisiae
PMI activator = increases human mannose-6-phosphate isomerase activity. AID 1214. purified human PMI, coupled resazurin fluorescence, 20 min; active compounds read high; 1 = vehicle control, 0 substrate-free wells. actives 0.005% (n = 190,000). activation factor at 20 µM;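 active = activation factor of 2 or more at 20 µM, relative to plate controls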
Diaph act CS = counter-screen for diaphorase-based assays: diaphorase activators and chemical reducers; activation factor at 20 µM; Diaphorase/resazurin coupled assay, resorufin fluorescence, 16 min; active compounds read high; 1 = vehicle wells, 0 = NADH-free wells; actives 0.005% (n = 190,000);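 active = diaphorase activity raised at least twofold by the compound at 20 µM; inactive = activation factor below 2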
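test system = bacterial diaphorase enzyme (C. kluyveri) | quantity = enzyme 0.07 U/mL final | reagent = NADH substrate 0.114 mM plus resazurin dye 0.1 mM, final | incubation = 16 min enzyme reaction, ambient temperature | buffer or medium = HEPES pH 7.4 buffer with MgCl2 and Tween 20 | signal = fluorescence of resorufin, 544 nm excitation, 590 nm emission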
Lmaj promast = reduces viability of Leishmania major promastigotes | resazurin fluorescence viability | inhibition, % at 10 µM | actives 9% (n = 200,000) | AID 1063; in the data active = inhibition above about 50%;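 also: promastigotes grown with compound for 44 hours at 28 °C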
L major 1uM = inhibitors of Leishmania major promastigote growth, repeat at 1 uM | shares compounds with Lmaj promast | L. major promastigote growth, resazurin fluorescence, 48 h | inhibition, % at 1 µM | actives 13% (n = 1,100) | AID 1258;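 active = inhibition above about 50% in both repeat tests, limit read from the data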
Numbers without * were called inactive.

For O=C(O)CCC(=O)Nc1ccc(N2CCCCCC2)cc1 the results were PMI act satM6P 0.9, WT yeast gro inh -1, PMI activator 0.9, Diaph act CS 0.9, Lmaj promast 97* and L major 1uM 94*.
Screening CCOc1ccc(NC(=O)CNC(=O)c2cn(-c3ccccc3OC)c(=O)c3ccccc23)cc1 returned PMI act satM6P 1, WT yeast gro inh 7, PMI activator 1, Diaph act CS 0.9 and Lmaj promast 1.
CN(C)c1nc(-c2ccccn2)nnc1-c1ccccc1 was read as PMI act satM6P 1.1, WT yeast gro inh 61*, PMI activator 1, Diaph act CS 0.9, Lmaj promast 100* and L major 1uM 74*.
For c1cc2c(cc1C1CCCCC1)c1c3n2CCCNC3CCC1 (stereo not given) the results were PMI act satM6P 1, WT yeast gro inh 91, PMI activator 0.9, Diaph act CS 1.2, Lmaj promast 100* and L major 1uM 17.
O=[N+]([O-])c1ccc2c(c1)c(-c1ccccc1)nc1nncn12 was read as PMI act satM6P 0.9, WT yeast gro inh -9, PMI activator 1, Diaph act CS 0.8, Lmaj promast 56* and L major 1uM -15.
`CC(C)CCC(C)N=Cc1c(O)n(Cc2ccccc2)c(=O)c2ccccc12` (stereo not given) gave PMI act satM6P 0.9, WT yeast gro inh 15, PMI activator 1, Diaph act CS 0.9, Lmaj promast 62* and L major 1uM -2.
CCN(CC)S(=O)(=O)c1ccc(-n2c(=O)c(C(C)C)c(C)n2C)cc1 was read as PMI act satM6P 1.1, WT yeast gro inh -16, PMI activator 1, Diaph act CS 1.1 and Lmaj promast -9.
For Cc1cc(/C=N/n2cnnc2)c(C)n1-c1cccc(Cl)c1 the results were PMI act satM6P 1.1, WT yeast gro inh 14, PMI activator 0.9, Diaph act CS 0.8, Lmaj promast 85* and L major 1uM 12.
`COC(=O)c1cn(CC(=O)Nc2ccc(F)cc2)c2ccccc12` gave PMI act satM6P 0.9, WT yeast gro inh -12, PMI activator 1, Diaph act CS 1 and Lmaj promast -4.
Screening CC1=CC(C)C2(COC(c3ccc[n+](C)c3)OC2)C(C)C1 (stereo not given) returned PMI act satM6P 1, WT yeast gro inh 5, PMI activator 0.9, Diaph act CS 1.3, Lmaj promast 100* and L major 1uM -1.
O=C(NCc1ccc(Cl)cc1)c1cc([N+](=O)[O-])ccc1Cl was read as PMI act satM6P 1.1, WT yeast gro inh -5, PMI activator 1.1, Diaph act CS 1.2 and Lmaj promast -9.
Screening CN1CCC(=NNC(=O)C(=O)Nc2ccccc2F)CC1 returned PMI act satM6P 1, WT yeast gro inh 6, PMI activator 1, Diaph act CS 0.9 and Lmaj promast -5.
For CCc1ccc2[nH]c(=O)c(CN(CCCN3CCOCC3)C(=O)Nc3ccc(Cl)cc3)cc2c1 the results were PMI act satM6P 1.1, WT yeast gro inh -3, PMI activator 1, Diaph act CS 1.1, Lmaj promast 79* and L major 1uM -21.
`CC(C)(C)c1ccc(-c2nc(C=O)c3ccccn23)cc1` gave PMI act satM6P 1, WT yeast gro inh 6, PMI activator 1, Diaph act CS 1, Lmaj promast 63* and L major 1uM 2.
COc1ccc(OC)c(C(=O)/C=C/c2ccccc2C(F)(F)F)c1 was read as PMI act satM6P 0.9, WT yeast gro inh 5, PMI activator 0.7, Diaph act CS 0.9, Lmaj promast 75* and L major 1uM -9.
For Cc1ccc(N/C(=C\C(=O)c2ccccc2)C(=O)O)cc1 the results were PMI act satM6P 1, WT yeast gro inh 15, PMI activator 1, Diaph act CS 1 and Lmaj promast 1.
Screening COC(=O)c1sc2nc(-c3ccccc3)c3c(c2c1N)CCCC3 returned PMI act satM6P 1, WT yeast gro inh 17, PMI activator 0.9, Diaph act CS 0.9 and Lmaj promast -3.
Screening CC1CCc2cc(F)ccc2N1S(=O)(=O)c1ccc(Cl)nc1 (stereo not given) returned PMI act satM6P 1, WT yeast gro inh -6, PMI activator 1, Diaph act CS 0.9 and Lmaj promast 1.
Screening Cc1cccc(-c2cc3c(N=O)c4ccccc4c-3n[nH]2)c1 returned PMI act satM6P 1, WT yeast gro inh 28, PMI activator 1, Diaph act CS 0.9, Lmaj promast 64* and L major 1uM 53*.
COc1ccc(Cc2nc3ccccc3[nH]2)cc1OC was read as PMI act satM6P 0.9, WT yeast gro inh -23, PMI activator 0.9, Diaph act CS 0.9 and Lmaj promast -2.
`COc1ccccc1CNCC(=O)N1CC(=O)Nc2ccccc21` gave PMI act satM6P 1.1, WT yeast gro inh 13, PMI activator 1, Diaph act CS 0.9 and Lmaj promast -1.
Cc1cccc(N(CC(=O)NCCC2=CCCCC2)S(C)(=O)=O)c1C was read as PMI act satM6P 1.1, WT yeast gro inh 14, PMI activator 1, Diaph act CS 0.9 and Lmaj promast 29.
For Cc1ccc(NC(=O)N2CCCN(Cc3ccc(F)cc3)C2)cc1C the results were PMI act satM6P 1, WT yeast gro inh -8, PMI activator 1, Diaph act CS 0.9, Lmaj promast 94* and L major 1uM 53*.
For COc1cc(C(=O)NNC2=NC(C)(C)Cc3cc(C)c(C)cc32)cc(OC)c1OC the results were PMI act satM6P 1.1, WT yeast gro inh 2, PMI activator 1, Diaph act CS 1.1 and Lmaj promast 6.
Cc1nn(Cc2n[nH]c(=S)n2Cc2ccccc2)c(C)c1Cl was read as PMI act satM6P 1, WT yeast gro inh 8, PMI activator 1.1, Diaph act CS 0.9, Lmaj promast 90* and L major 1uM -11.
`Cc1ccc(C)c(OCC(=O)NCCN(C)C)c1` gave PMI act satM6P 1, WT yeast gro inh -7, PMI activator 1, Diaph act CS 0.9 and Lmaj promast -3.
For CC(C)Cc1nc2ccccc2n1CCc1ccccc1 the results were PMI act satM6P 1, WT yeast gro inh 24, PMI activator 1, Diaph act CS 0.9, Lmaj promast 56* and L major 1uM 7.
Screening COc1ccccc1-n1c(=O)[nH]c2c(C(N)=O)nc(C3CCCCC3)nc21 returned PMI act satM6P 1, WT yeast gro inh 16, PMI activator 1.1, Diaph act CS 0.8, Lmaj promast 84* and L major 1uM 0.
For Nc1ccc2nc(SCc3ccc([N+](=O)[O-])cc3)sc2c1 the results were PMI act satM6P 0.8, WT yeast gro inh -11, PMI activator 1, Diaph act CS 0.7, Lmaj promast 69* and L major 1uM 11.
